# High-throughput results as filed in PubChem BioAssay.
# Sampled rows, rich in hits. Any-hit rate of the full collection: about 4%.
# WT yeast gro inh = growth inhibition of WT strain, primary screen, mitochondrial fusion inhibitor project, WT and mutant strains, chemical genetic | inhibition, % at 10 µM | mitochondrial fusion phenotypic screen | 2.1% of 190,000 active; in the data active means inhibition above about 58%; tested in S. cerevisiae
# Pf gamet viab = late stage P. falciparum gametocyte viability inhibitors, primary screen, ATP luminescence, HTS | inhibition, % at 10.9 µM | AID 743093, 2013 | 0.065% of 150,000 active | P. falciparum stage V gametocytes, 24 h;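 active means inhibition above the mean plus 3 SD of compounds within the control limits, set per campaign, cut at about 38% in these data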;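 further: 0% = DMSO wells and 100% = medium only without gametocytes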
# MT stabilize HCS = microtubule stabilizers in HeLa cells, primary screen, imaging, high-content imaging | HeLa tubulin immunostaining HCS, 24 h; share of cells brighter than vehicle mean+2SD | % tubulin-high responders, % at 10 µM | 0.83% of 200,000 active;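 active means plate Z-score above 3 for both tubulin-high and condensed-nucleus cell shares, with cell loss under 80%, at 10 µM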;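 further: anti alpha tubulin signal scored within the nucleus-defined area of each cell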
# b-catenin transl = modulators of beta-catenin nuclear translocation, primary screen, imaging, HeLa cells, immunofluorescence, high-content. AID 1665, 2009. nuclear translocation activity, % at 5 µM. 0.3% of 190,000 active;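 active means nuclear translocation activity above 50% at 5 µM, with a well cell count of 50 or more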;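 further: per-cell ratio of nuclear to cytoplasmic median beta-catenin stain intensity; plate controls were DMSO negative control for no effect and GSK-3 inhibitor IX positive control for full effect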
#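 Read-out: Nuclear/cytoplasmic beta-catenin signal ratio, % activation | Assay system: Human HeLa cell line | Times: 24 h compound exposure at 37°C, 5% CO2 | Signal: Fluorescence imaging of beta-catenin antibody stain plus DAPI | Dosing: 5 µM primary, 0.02–20 µM confirmation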
# KCC2 mod = KCC2 cotransporter modulators, thallium flux, primary screen, cell-based, HEK293 KCC2, FluoZin-2 fluorescence, MLSMR. KCC2 cells, thallium flux FluoZin-2 fluorescence. B-score of Tl+ flux slope (higher = more flux/activation; lower = inhibition) at 10 µM. 2.2% of 190,000 active;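 active means thallium flux slope and its plate-corrected score both differing from the plate sample mean at a set confidence after two filtering rounds, in either direction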;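 further: slope of fluorescence scaled to starting intensity during 10 to 20 s after thallium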
# Target sequence (Q9H2X9 whole entry, looked up): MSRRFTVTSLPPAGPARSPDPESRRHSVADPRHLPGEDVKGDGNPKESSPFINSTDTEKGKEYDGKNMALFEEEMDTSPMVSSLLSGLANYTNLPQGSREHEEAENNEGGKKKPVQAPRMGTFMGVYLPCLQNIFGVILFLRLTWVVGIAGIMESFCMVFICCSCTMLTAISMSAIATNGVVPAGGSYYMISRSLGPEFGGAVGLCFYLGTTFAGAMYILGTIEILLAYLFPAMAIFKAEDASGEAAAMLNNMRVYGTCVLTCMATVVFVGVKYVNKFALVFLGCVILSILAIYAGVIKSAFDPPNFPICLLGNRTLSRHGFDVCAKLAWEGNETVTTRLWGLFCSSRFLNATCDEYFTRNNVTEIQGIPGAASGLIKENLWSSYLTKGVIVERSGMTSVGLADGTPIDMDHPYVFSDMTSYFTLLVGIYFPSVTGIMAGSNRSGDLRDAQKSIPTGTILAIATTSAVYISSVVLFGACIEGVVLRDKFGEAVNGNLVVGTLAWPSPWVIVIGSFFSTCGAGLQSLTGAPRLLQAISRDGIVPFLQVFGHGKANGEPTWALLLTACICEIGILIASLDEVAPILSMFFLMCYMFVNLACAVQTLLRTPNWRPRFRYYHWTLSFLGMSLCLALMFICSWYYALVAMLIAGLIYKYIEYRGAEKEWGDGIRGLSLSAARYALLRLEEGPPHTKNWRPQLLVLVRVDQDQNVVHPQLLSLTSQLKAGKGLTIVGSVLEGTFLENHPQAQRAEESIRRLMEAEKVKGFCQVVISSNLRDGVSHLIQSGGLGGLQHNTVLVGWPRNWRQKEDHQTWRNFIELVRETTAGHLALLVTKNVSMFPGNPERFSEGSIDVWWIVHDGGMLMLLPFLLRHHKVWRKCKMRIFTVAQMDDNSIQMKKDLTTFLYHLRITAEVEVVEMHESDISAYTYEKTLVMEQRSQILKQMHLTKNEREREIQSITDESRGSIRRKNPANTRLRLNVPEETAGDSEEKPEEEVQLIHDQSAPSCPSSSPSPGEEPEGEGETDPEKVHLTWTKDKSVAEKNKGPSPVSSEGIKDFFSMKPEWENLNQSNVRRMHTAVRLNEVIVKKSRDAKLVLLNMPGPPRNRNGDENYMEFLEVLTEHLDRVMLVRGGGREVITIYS
# An asterisk follows results filed as active; / = no result given.
SMILES,WT yeast gro inh,Pf gamet viab,MT stabilize HCS,b-catenin transl,KCC2 mod
C=CCNC(=S)NNC(=O)COc1ccc(Cl)cc1Cl,68*,1,10,0,3.7
CCc1cc2c3c(c1)C1(C(=O)N3C(C)(C)C=C2C)C(C#N)=C(N)Oc2[nH]c(=O)[nH]c(=O)c21 (stereo unspecified),17,16,3,-1,-0.45
O=C(CCCc1ccccc1)NCCc1ccc(F)cc1,/,-5,/,/,/
O=C(O)c1ccc2c(=O)n(-c3ccccc3F)c(=S)[nH]c2c1,-2,2,2,0,0.49
COc1ccc(S(=O)(=O)N2CCC[C@H]2C(=O)NC2=NCCS2)cc1,66*,14,2,-2,0.22
CSc1ccc(NC(=O)N2CC=C(n3c(=O)[nH]c4ccccc43)CC2)cc1,-8,6,31*,-2,-1
COc1cccc(NC(=S)N/N=C2\CC(C)(C)Oc3ccc(O)cc32)c1,27,8,7,-3,0.51
CCOC(=O)CNC(=O)C(CO)NC(=O)OCc1ccccc1 (stereo unspecified),-18,-10,3,0,-0.0093
CN(C)c1ccc(Nc2cc(Cl)ncn2)cc1,/,-9,/,/,/
CCS(=O)(=O)c1c([N+](=O)[O-])ncn1C,-10,0,2,-1,0.32
CC(C)c1ccc2c(c1)[C@H]1OCC[C@H]1[C@@H](c1cccs1)N2,6,-11,20*,36,-3.6
N/C(=N\NC(=O)c1cccs1)c1cc2cc(Cl)ccc2oc1=O,/,10,/,1,0.042
COc1ccc(CNC(=O)c2c(C)oc3c2C(=O)c2ccccc2C3=O)cc1,58,/,47,-2,-0.33
Cc1ccc(CSc2nnc(-c3cccnc3)n2N)cc1,3,/,3,0,0.71
COc1cccc(C(=O)NC(=S)N2CCN(c3ccc(C(F)(F)F)cc3[N+](=O)[O-])CC2)c1,-7,7,3,2,8.8*
CC1CCCN(C(=O)Cc2cn(Cc3cccc(Cl)c3)c3ccccc23)C1 (stereo unspecified),73*,10,3,/,-0.092
CCOC(=O)C1=C(CC)Nc2ccccc2N/C1=N\S(=O)(=O)c1ccc2ccccc2c1,72*,/,4,-4,-1.3
CC(C)(C)NC(=O)C(=O)NNC(=O)c1ccc(C(C)(C)C)cc1,-14,/,2,5,54*
CCc1ccc(NS(=O)(=O)c2ccc(OC)c(C)c2)cc1,59*,/,3,/,-1.7
COc1ccc(-c2oc3ccccc3c2C#CC(C)(C)O)cc1,/,5,/,/,/
Cc1cc(N2CCOCC2)n2ncc(-c3ccc(Cl)cc3)c2n1,/,10,/,1,-0.0022
O=C(COC(=O)/C=C/c1ccc(Cl)cc1Cl)NCc1ccco1,-3,8,5,2,0.063
CN1CCN(c2nc(NCCOC34CC5CC(CC(C5)C3)C4)nc(OCC(F)(F)F)n2)CC1,83*,-8,9,1,0.11
CC(C)CN(C(=O)c1nn(C)c(=O)c2ccccc12)c1nc2ccccc2s1,67*,/,1,1,/
CCc1ccc(/C=C/C(=O)C2C(=O)c3ccccc3C2=O)cc1,7,/,2,-3,19*
SMILES,WT yeast gro inh,Pf gamet viab,MT stabilize HCS,b-catenin transl,KCC2 mod
Cc1cc(OCCCCn2ccnc2)cc(C)c1Cl,76*,/,2,12,0.73
COc1ccc(CNC(=S)Nc2cccc(Cl)c2)cc1,/,-2,/,/,/
CCCn1c(N)c(C(=O)CN2CCc3ccccc3C2)c(=O)n(C)c1=O,-2,24,3,0,0.064
O=C(NCCN1CCOCC1)c1ccc(=O)oc1,62*,/,6,-8,-0.2
c1ccc(CNc2nc(-c3cccs3)nc3ccccc23)cc1,71*,/,1,-1,0.17
COc1cc(S(=O)(=O)N(C)C2CCCCC2)c(C)cc1C,59*,4,6,0,0.023
CC(C)(O)[C@H](O)Cc1cc2ccc(=O)oc2cc1O[C@@H]1O[C@H](CO)[C@@H](O)[C@H](O)[C@H]1O,/,22,/,/,/
CCNc1ccc(C(=O)OCC)cc1NC(=O)c1cccc(S(=O)(=O)N(C)c2ccccc2)c1,-13,6,5,-4,-1.8
Cc1ccc(C(=O)NNC(=S)NC(=O)c2ccccc2)cc1,/,-7,/,/,/
O=C(NC(=S)NC(=O)c1ccccc1F)c1ccccc1F,-11,-20,2,-1,2.7
Cc1ccc(C2c3sc(=O)[nH]c3SC3C(=O)NC(=O)C32)cc1 (stereo unspecified),-21,/,3,0,-6.8*
Cc1ccc(-n2sc3ccccc3c2=O)cc1S(=O)(=O)N1CCCCC1,94*,-22,2,0,1.2
CN(C)CCCN(C(=O)COc1ccc(Cl)cc1)c1nc2c(F)cccc2s1,0,6,2,-3,-1
Cc1nc2ccccc2c2c1C(=O)N(c1ccc(C(=O)O)cc1)C2=O,-1,/,2,-4,1
CC1(C)CC(=O)c2c(Cc3ccccc3)n[nH]c2C1,9,/,6,1,-0.48
O=C(Nc1cccc(F)c1)c1ccc(CSc2ccccc2)o1,54,-13,5,2,-2.7
Cc1cc(C)nc(N2CCC(C(=O)N3CCN(c4cc(Cl)ccc4C)CC3)CC2)n1,72*,/,20,-2,0.7
C=CCn1c(=S)[nH]c2scc(-c3ccc(C)o3)c2c1=O,65*,3,5,-2,61*
Cc1ccc(O)c(-c2cc(-c3cccc(Br)c3)n[nH]2)c1,93,-14,18*,0,-0.94
CCc1ccc(OCC(=O)N2c3ccccc3CCc3ccccc32)cc1,81*,/,5,8,-1.3
Cc1ccc(C(=O)NNC(=S)NC(=O)c2ccc(Cl)cc2Cl)cc1,46,11,1,0,59*
CCn1c2ccccc2c2cc(NC(=O)c3ccc(Br)o3)ccc21,18,14,2,/,0.18
CC(=O)c1ccc(NC(=O)C(C)NCc2ccccc2Cl)cc1 (stereo unspecified),-11,-11,3,-1,0.84
C/C(=N\N=C(/N)SC1CC(=O)N(c2ccc(Cl)c(Cl)c2)C1=O)c1cccs1 (stereo unspecified),98*,-9,3,1,0.098
COC(=NC(C)C)NC(C)C,/,/,/,-1,0.28
SMILES,WT yeast gro inh,Pf gamet viab,MT stabilize HCS,b-catenin transl,KCC2 mod
c1cncc(-c2nc(NCC3COc4ccccc4O3)c3ccccc3n2)c1 (stereo unspecified),67*,21,3,/,-0.6
O=C(CNC(=O)c1ccc2c(c1)OCCO2)N/N=C/c1cccc(Br)c1,3,3,2,-1,-0.018
COCCSc1ccccc1C(=O)Nc1ccc2c(c1)OCO2,-16,-1,4,-1,/
Cc1ccc(-c2cc(-c3ccccc3)[nH]c(=S)c2C#N)cc1,-10,32,1,-1,/
c1ccc(-c2nnc3sc(-c4ccncc4)nn23)cc1,0,52*,4,/,-1.1
c1ccc(-c2nnc3sc(-c4csc5c4CCCC5)nn23)cc1,82,-29,21*,0,/
COc1ccc(NC(=O)/C(C#N)=C\C=C\c2ccco2)cc1,10,-12,19*,9,-0.27
